Data as given in ChEMBL document CHEMBL4038284, “Synthesis of novel quinoline-based 4,5-dihydro-1H-pyrazoles as potential anticancer, antifungal, antibacterial and antiprotozoal agents” (Eur J Med Chem, 2017).
Values after ≈ are worked out from the molar mass of the structure shown.

Experiments:
[1] = tested on: Candida albicans; assay: Growth inhibition of Candida albicans ATCC 10231 at 3.4 ug/ml incubated for 48 hrs under dark condition by broth microdilution method relative to control; format: functional; settings: ATCC 10231, 48 h, read-out: GI
[2] = tested on: Cryptococcus neoformans; assay: Growth inhibition of Cryptococcus neoformans ATCC 32264 at 7.8 ug/ml incubated for 48 hrs under dark condition by broth microdilution method relative to control; format: functional; settings: ATCC 32264, 48 h, read-out: GI
In short: (§1)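 CLSI M27-A3 broth microdilution in RPMI-1640, DMSO ≤1%. Inoculum 1-5 × 10^3 CFU/mL. Incubated 48 h at 30 °C, dark. % inhibition = 100 − (OD405 test − sterility control)/(OD405 growth control − sterility control), with growth and sterility control wells. Triplicate.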

[3] = tested on: Plasmodium falciparum; assay: Antiplasmodial activity against chloroquine-sensitive Plasmodium falciparum 3D7 assessed as reduction in parasitic LDH activity after 48 hrs by Malstat reagent based […] method; format: functional; settings: 3D7, 48 h
In short: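 Unsynchronized P. falciparum 3D7 at 0.5% parasitemia and 1% hematocrit in RPMI with 3% Albumax II. Exposed to 100, 25, 6.25 and 1.56 µg/mL for 48 h at 37 °C under 90% N2/5% CO2/5% O2. After three freeze-thaw cycles, LDH measured with Malstat and NBT/PES, 1 h in the dark, read at 650 nm. IC50 by Probit; triplicate, ≥2 experiments.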

[4] = tested on: Staphylococcus aureus; assay: Antibacterial activity against methicillin-resistant Staphylococcus aureus ATCC 43300 after 24 hrs by resazurin dye based microdilution assay; format: functional; settings: ATCC 43300, 24 h
In short: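 Broth microdilution in Mueller Hinton broth, inoculum 5 × 10^5 – 8 × 10^5. Compound stocks diluted in MHB with 5% DMSO and 0.1% Tween 80. Incubation 24 h at 35-37 °C. MIC is the lowest concentration with visible growth inhibition and/or by resazurin (1 mg/mL) read-out. Gentamicin as control. Run in duplicate, replicated at least three times.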

[5] = tested on: Staphylococcus aureus; assay: Antibacterial activity against methicillin-sensitive Staphylococcus aureus ATCC 25923 after 24 hrs by resazurin dye based microdilution assay; format: functional; settings: ATCC 25923, 24 h
In short: (§2)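 MIC taken as the lowest concentration giving visible inhibition and/or by resazurin (1 mg/mL). Gentamicin was the control. Run in duplicate, repeated at least three times.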

[6] = tested on: Leishmania panamensis; assay: Antileshmanial activity against EpiR/GFP fused Leishmania panamensis MHOM/CO/87/UA140 intracellular amastigotes infected in human […] cells after 72 hrs by flow cytometric method; format: functional, cell-based; settings: MHOM/CO/87/UA140, 72 h
In short: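 PMA-treated U-937 cells (3 × 10^5 cells/mL) infected with stationary-phase GFP L. panamensis promastigotes (15:1), 3 h at 34 °C, then washed. After 24 h, compounds added at 50, 12.5, 3.125 and 0.78 µg/mL for 72 h at 37 °C. EC50 by Probit; triplicate, two experiments.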

[7] = tested on: U-937; assay: Cytotoxicity against human U937 cells after 72 hrs by MTT assay; format: cell-based; settings: u-937, 72 h
In short: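 Exponentially growing U-937 at 1 × 10^5 cells/mL in RPMI-1640 with 10% FBS were exposed to 200, 50, 12.5 and 3.125 µg/mL for 72 h at 37 °C, 5% CO2. MTT for 3 h, stopped with isopropanol/SDS, formazan read at 570 nm, blank-corrected. LC50 by Probit from % viability against untreated cells. Triplicate, at least two independent experiments.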

[8] = tested on: Staphylococcus aureus; assay: Antibacterial activity against vancomycin-intermediate Staphylococcus aureus after 24 hrs by resazurin dye based microdilution assay; format: functional; in short: as §2
[9] = tested on: Cryptococcus neoformans; assay: Growth inhibition of Cryptococcus neoformans ATCC 32264 at 3.4 ug/ml incubated for 48 hrs under dark condition by broth microdilution method relative to control; format: functional; settings: ATCC 32264, 48 h, read-out: GI
[10] = tested on: Cryptococcus neoformans; assay: Antifungal activity against Cryptococcus neoformans ATCC 32264 incubated for 48 hrs under dark condition by broth microdilution method; format: functional; settings: ATCC 32264, 48 h
In short: (§3)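 CLSI M27-A3 broth microdilution in RPMI-1640, DMSO ≤1%, compounds at 250-0.98 µg/mL final. Inoculum 1-5 × 10^3 CFU/mL. Incubated 48 h at 30 °C in a moist dark chamber, read at OD405. MIC80 and MIC50 taken from % inhibition dose-response curves (mean ± SEM, triplicate). Amphotericin B was the positive control.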

[11] = tested on: Pseudomonas aeruginosa; assay: Antibacterial activity against Pseudomonas aeruginosa ATCC 27853 after 24 hrs by resazurin dye based microdilution assay; format: functional; settings: ATCC 27853, 24 h; in short: as §2
[12] = tested on: Cryptococcus neoformans; assay: Growth inhibition of Cryptococcus neoformans ATCC 32264 at 125 ug/ml incubated for 48 hrs under dark condition by broth microdilution method relative to control; format: functional; settings: ATCC 32264, 48 h, read-out: GI; in short: as §1
[13] = tested on: Cryptococcus neoformans; assay: Growth inhibition of Cryptococcus neoformans ATCC 32264 at 250 ug/ml incubated for 48 hrs under dark condition by broth microdilution method relative to control; format: functional; settings: ATCC 32264, 48 h, read-out: GI; in short: as §1
[14] = tested on: Cryptococcus neoformans; assay: Growth inhibition of Cryptococcus neoformans ATCC 32264 at 62.5 ug/ml incubated for 48 hrs under dark condition by broth microdilution method relative to control; format: functional; settings: ATCC 32264, 48 h, read-out: GI; in short: as §1
[15] = tested on: Candida albicans; assay: Growth inhibition of Candida albicans ATCC 10231 at 125 ug/ml incubated for 48 hrs under dark condition by broth microdilution method relative to control; format: functional; settings: ATCC 10231, 48 h, read-out: GI; in short: as §1
[16] = tested on: Trypanosoma cruzi; assay: Antitrypanosomal activity against Trypanosoma cruzi Tulahuen intracellular amastigote harboring LacZ infected in human U937 cells after 72 hrs by CPRG/Nonidet reagent based spectrophotometric method; format: functional, cell-based; settings: U-937, 72 h
In short: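 U-937 cells at 2.5 × 10^5 cells/mL in RPMI-1640 with 10% serum and 0.1 µg/mL PMA were infected with β-galactosidase-transfected Tulahuen epimastigotes at 5 parasites per cell. Infected cells were exposed to 50, 12.5, 3.125 and 0.78 µg/mL for 72 h. CPRG (100 uM) and 0.1% Nonidet P-40 were added for 3 h, read at 570 nm. EC50 by Probit. Triplicate, at least two experiments; benznidazole as reference.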

[17] = tested on: Cryptococcus neoformans; assay: Growth inhibition of Cryptococcus neoformans ATCC 32264 at 31.25 ug/ml incubated for 48 hrs under dark condition by broth microdilution method relative to control; format: functional; settings: ATCC 32264, 48 h, read-out: GI; in short: as §1
[18] = tested on: Candida albicans; assay: Growth inhibition of Candida albicans ATCC 10231 at 7.8 ug/ml incubated for 48 hrs under dark condition by broth microdilution method relative to control; format: functional; settings: ATCC 10231, 48 h, read-out: GI; in short: as §1
[19] = tested on: Cryptococcus neoformans; assay: Growth inhibition of Cryptococcus neoformans ATCC 32264 at 15.62 ug/ml incubated for 48 hrs under dark condition by broth microdilution method relative to control; format: functional; settings: ATCC 32264, 48 h, read-out: GI; in short: as §1
[20] = tested on: Candida albicans; assay: Growth inhibition of Candida albicans ATCC 10231 at 31.25 ug/ml incubated for 48 hrs under dark condition by broth microdilution method relative to control; format: functional; settings: ATCC 10231, 48 h, read-out: GI; in short: as §1
[21] = tested on: Klebsiella pneumoniae; assay: Antibacterial activity against ESBL positive Klebsiella pneumoniae ATCC 700603 after 24 hrs by resazurin dye based microdilution assay; format: functional; settings: Klebsiella pneumoniae, 700603, 24 h; in short: as §2
[22] = tested on: Klebsiella pneumoniae; assay: Antibacterial activity against carbapenemase positive Klebsiella pneumoniae BAA 1705 after 24 hrs by resazurin dye based microdilution assay; format: functional; settings: BAA 1705, 24 h; in short: as §2
[23] = tested on: Candida albicans; assay: Antifungal activity against Candida albicans ATCC 10231 incubated for 48 hrs under dark condition by broth microdilution method; format: functional; settings: ATCC 10231, 48 h; in short: as §3
[24] = tested on: Candida albicans; assay: Growth inhibition of Candida albicans ATCC 10231 at 62.5 ug/ml incubated for 48 hrs under dark condition by broth microdilution method relative to control; format: functional; settings: ATCC 10231, 48 h, read-out: GI; in short: as §1
[25] = tested on: Candida albicans; assay: Growth inhibition of Candida albicans ATCC 10231 at 250 ug/ml incubated for 48 hrs under dark condition by broth microdilution method relative to control; format: functional; settings: ATCC 10231, 48 h, read-out: GI; in short: as §1
[26] = tested on: Escherichia coli; assay: Antibacterial activity against Escherichia coli ATCC 25922 after 24 hrs by resazurin dye based microdilution assay; format: functional; settings: ATCC 25922, 24 h; in short: as §2
[27] = tested on: Candida albicans; assay: Growth inhibition of Candida albicans ATCC 10231 at 15.62 ug/ml incubated for 48 hrs under dark condition by broth microdilution method relative to control; format: functional; settings: ATCC 10231, 48 h, read-out: GI; in short: as §1
[28] = tested on: Neisseria gonorrhoeae; assay: Antibacterial activity against beta lactamase positive Neisseria gonorrhoeae ATCC 31426 by oxidase test; format: functional
In short: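 Agar dilution MIC on GC agar with 1% isovitalex containing increasing compound concentrations. Plates inoculated with about 1×10^4 CFU (5 µL). MIC is the lowest concentration that inhibited growth, with growth confirmed by oxidase test. Run in duplicate, repeated at least three times.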

Row | SMILES | inhibition of growth at 3.4 µg/mL [1] [%] | inhibition of growth at 7.8 µg/mL [2] [%] | EC50 [3] [µg/mL] | MIC [4] [µg/mL] | MIC [5] [µg/mL] | EC50 [6] [µg/mL] | LC50 [7] [µg/mL] | MIC [8] [µg/mL] | inhibition of growth at 3.4 µg/mL [9] [%] | MIC50 [10] [µg/mL] | MIC80 [10] [µg/mL] | MIC [11] [µg/mL] | inhibition of growth at 125 µg/mL [12] [%] | inhibition of growth at 250 µg/mL [13] [%] | inhibition of growth at 62.5 µg/mL [14] [%] | inhibition of growth at 125 µg/mL [15] [%] | EC50 [16] [µg/mL] | inhibition of growth at 31.25 µg/mL [17] [%] | inhibition of growth at 7.8 µg/mL [18] [%] | inhibition of growth at 15.62 µg/mL [19] [%] | also measured
1 | CC(=O)N1N=C(c2ccc(Cl)cc2)CC1c1cccc(Nc2ccnc3cc(Cl)ccc23)c1 (stereo not given) | 14.7 | 26.7 | 26.3 (≈ 55.4 µM) | > 1000 | > 1000 | 5.53 (≈ 11.6 µM) | 17 (≈ 35.8 µM) | > 1000 | 11.1 | 125 (≈ 263 µM) | 250 (≈ 526 µM) | > 1000 | 53.4 | 100 | 32.2 | 38.8 | 6.57 (≈ 13.8 µM) | 28.1 | 19.6 | 18.7 | inhibition of growth at 31.25 µg/mL [20]: 21.6%; MIC [21]: > 1000 µg/mL; MIC [22]: > 1000 µg/mL; MIC50 [23]: ≥ 250 µg/mL; MIC80 [23]: ≥ 250 µg/mL; inhibition of growth at 62.5 µg/mL [24]: 22.5%; inhibition of growth at 250 µg/mL [25]: 40.9%; MIC [26]: > 1000 µg/mL; inhibition of growth at 15.62 µg/mL [27]: 20%; MIC [28]: > 1000 µg/mL
2 | Cc1ccc(C2=NN(c3cc(Cl)cc(Cl)c3)C(c3cccc(Nc4ccnc5cc(Cl)ccc45)c3)C2)cc1 (stereo not given) | 0 | 1.15 | 65.2 (≈ 117 µM) | > 1000 | > 1000 | 18.1 (≈ 32.5 µM) | > 200 | > 1000 | 0 | ≥ 250 | ≥ 250 | > 1000 | 15.3 | 40.9 | 8.02 | 3.88 | 49.2 (≈ 88.3 µM) | 6.71 | 0 | 1.85 | inhibition of growth at 31.25 µg/mL [20]: 0%; MIC [21]: > 1000 µg/mL; MIC [22]: > 1000 µg/mL; MIC50 [23]: ≥ 250 µg/mL; MIC80 [23]: ≥ 250 µg/mL; inhibition of growth at 62.5 µg/mL [24]: 0%; inhibition of growth at 250 µg/mL [25]: 17.9%; MIC [26]: > 1000 µg/mL; inhibition of growth at 15.62 µg/mL [27]: 0%; MIC [28]: > 1000 µg/mL
3 | Cc1ccc(C2=NN(c3ccccc3)C(c3cccc(Nc4ccnc5cc(Cl)ccc45)c3)C2)cc1 (stereo not given) | 2.29 | 0 | 13.5 (≈ 27.7 µM) | > 1000 | > 1000 | 1.83 (≈ 3.74 µM) | 1.4 (≈ 2.86 µM) | > 1000 | 0 | ≥ 250 | ≥ 250 | > 1000 | 7.45 | 31.5 | 4.01 | 22.9 | 1.09 (≈ 2.23 µM) | 1.72 | 2.53 | 0.86 | inhibition of growth at 31.25 µg/mL [20]: 12%; MIC [21]: > 1000 µg/mL; MIC [22]: > 1000 µg/mL; MIC50 [23]: ≥ 250 µg/mL; MIC80 [23]: ≥ 250 µg/mL; inhibition of growth at 62.5 µg/mL [24]: 13.1%; inhibition of growth at 250 µg/mL [25]: 28.3%; MIC [26]: > 1000 µg/mL; inhibition of growth at 15.62 µg/mL [27]: 7.89%; MIC [28]: > 1000 µg/mL
